# Key:
# [1] = Cmax in rat plasma after oral dose (50 mg/Kg); type: ADME, organism-based; parameters: dose 50 mg/Kg, route oral
# Outline: (§1)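 Rats given 50 mg/kg orally. Plasma was separated at once by centrifugation and stored at -80 °C. Proteins were precipitated with acetonitrile and drug measured by HPLC to give Cmax, AUC and t1/2.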
# [2] = molecular target: Endothelin-1 receptor (Homo sapiens) (UniProt P25101); assay: Selectivity towards endothelin A receptor in human.
# [3] = Compound was evaluated for area under the curve expressed as (h*ug/ml); type: ADME, organism-based; parameters: concentration or dose not given beside the values; details: rat, in vivo; outline: as §1
# Endothelin-1 receptor [4] = molecular target: T1, Endothelin-1 receptor (Homo sapiens, UniProt P25101); assay: Displacement of [125I]ET-1 from Endothelin A receptor
# T1 sequence (P25101 whole entry): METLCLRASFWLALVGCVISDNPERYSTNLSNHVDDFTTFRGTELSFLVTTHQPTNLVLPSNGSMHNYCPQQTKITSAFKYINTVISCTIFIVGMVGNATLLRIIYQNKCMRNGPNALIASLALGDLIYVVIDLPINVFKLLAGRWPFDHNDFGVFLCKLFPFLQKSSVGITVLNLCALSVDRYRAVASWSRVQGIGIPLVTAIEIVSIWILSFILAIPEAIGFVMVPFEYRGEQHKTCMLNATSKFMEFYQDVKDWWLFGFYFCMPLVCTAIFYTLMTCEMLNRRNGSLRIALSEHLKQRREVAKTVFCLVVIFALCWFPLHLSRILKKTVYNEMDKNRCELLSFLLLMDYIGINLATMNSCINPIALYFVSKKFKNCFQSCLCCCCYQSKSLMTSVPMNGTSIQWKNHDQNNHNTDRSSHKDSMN
# [5] = Half life period was determined; type: ADME, organism-based; details: rat, in vivo; outline: as §1
# [6] = Compound was evaluated for oral bioavailability in rats; details: rat, in vivo
# Rattus norvegicus = assay: Compound was evaluated for oral dose to effect 50% inhibition of mean pulmonary arterial pressure (MPAP; type: functional, Artery
# Outline: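 Acute hypoxia-induced pulmonary hypertension model in rats. Compound given orally; the oral dose giving 50% inhibition of the increase in mean pulmonary arterial pressure is reported.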
# [7] = molecular target: Endothelin receptor (Rattus norvegicus) (UniProt P26684+P21451); assay: Selectivity for endothelin A receptor over endothelin receptor B; type: protein assay
# Endothelin-1 receptor [8] = molecular target: T2, Endothelin-1 receptor (Rattus norvegicus, UniProt P26684); assay: Binding affinity towards Endothelin A receptor
# T2 sequence (P26684 whole entry): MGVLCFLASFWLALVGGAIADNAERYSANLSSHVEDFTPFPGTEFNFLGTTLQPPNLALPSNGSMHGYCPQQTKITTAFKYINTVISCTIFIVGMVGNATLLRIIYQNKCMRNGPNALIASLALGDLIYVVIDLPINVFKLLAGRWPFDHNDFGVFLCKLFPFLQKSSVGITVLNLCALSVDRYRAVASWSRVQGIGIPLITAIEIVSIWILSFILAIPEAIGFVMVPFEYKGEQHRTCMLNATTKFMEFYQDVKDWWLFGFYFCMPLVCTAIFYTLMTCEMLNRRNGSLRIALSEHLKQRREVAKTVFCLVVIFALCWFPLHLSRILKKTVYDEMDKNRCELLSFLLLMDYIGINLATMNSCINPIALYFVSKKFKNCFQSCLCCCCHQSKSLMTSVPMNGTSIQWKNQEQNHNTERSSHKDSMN
# [9] = molecular target: T3, Endothelin-1 receptor (Rattus norvegicus) (UniProt P26684); assay: Selectivity towards endothelin A receptor in rat.
# T3 sequence (whole entry): T2 sequence (P26684 whole entry)
# Sequence of Endothelin receptor (Rattus norvegicus) (P21451 whole entry, looked up, one chain of several): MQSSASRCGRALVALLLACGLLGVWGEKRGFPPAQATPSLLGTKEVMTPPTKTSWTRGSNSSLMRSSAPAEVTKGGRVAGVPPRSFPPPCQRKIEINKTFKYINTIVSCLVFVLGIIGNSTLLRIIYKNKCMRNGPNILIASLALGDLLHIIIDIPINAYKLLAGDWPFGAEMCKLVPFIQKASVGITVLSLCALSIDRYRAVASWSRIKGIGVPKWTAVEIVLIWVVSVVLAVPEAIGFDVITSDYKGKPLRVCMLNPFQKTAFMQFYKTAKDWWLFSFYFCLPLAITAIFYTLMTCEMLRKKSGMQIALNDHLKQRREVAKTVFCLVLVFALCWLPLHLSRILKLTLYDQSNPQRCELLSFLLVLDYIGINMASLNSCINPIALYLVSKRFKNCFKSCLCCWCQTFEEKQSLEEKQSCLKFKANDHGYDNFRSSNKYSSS
Compound,Cmax [1] [ng/mL],Selectivity [2],AUC [3] [ng·h/mL],IC50 (Endothelin-1 receptor [4]) [nM],half-life [5] [h],other results
Cc1cc(C)c(NS(C)(=O)=O)c(C)c1NC(=O)c1sccc1S(=O)(=O)Nc1onc(C)c1Cl,2800,–,–,–,–,–
CCC(=O)c1c(C)c(C)cc(C)c1NC(=O)c1sccc1S(=O)(=O)Nc1onc(C)c1Cl,13000,216000,24300,0.03,1.47,–
Cc1cc(C)c(NC(=O)c2sccc2S(=O)(=O)Nc2onc(C)c2Cl)c(C(=O)CS(C)(=O)=O)c1,37300,66500,636000,0.1,12.2,bioavailability [6]: 16%; ED50 (Rattus norvegicus): > 5 mg/kg
COc1cc(OC)nc(O[C@H](C(=O)O)C(OC)(c2ccccc2)c2ccccc2)n1,–,–,–,–,–,Selectivity [7]: 60; Ki (Endothelin-1 receptor [8]): 6 nM
CCCCN(CCCC)C(=O)CN1C[C@H](c2ccc3c(c2)OCO3)[C@@H](C(=O)O)[C@@H]1c1ccc(OC)cc1,–,–,–,–,–,bioavailability [6]: 60%
Cc1cc(C)c(NC(=O)c2sccc2S(=O)(=O)Nc2onc(C)c2C)c(C#N)c1C,85800,328000,667000,0.08,5.3,–
Cc1cc(C)c(OC2CC2)c(C)c1NC(=O)c1sccc1S(=O)(=O)Nc1onc(C)c1Cl,6100,–,–,–,–,–
Cc1cc(C)c(NC(=O)c2sccc2S(=O)(=O)Nc2onc(C)c2Cl)c(C(=O)N(C)C)c1,10900,12300,27200,0.07,1.19,–
Cc1cc(C)c(NC(=O)c2sccc2S(=O)(=O)Nc2onc(C)c2Cl)c(S(=O)(=O)C(C)C)c1,–,8800,–,0.05,–,–
CCC(=O)c1cc(C)cc(C)c1NC(=O)c1sccc1S(=O)(=O)Nc1onc(C)c1Cl,–,214000,–,0.06,–,–
Cc1cc(C)c(NC(=O)c2sccc2S(=O)(=O)Nc2onc(C)c2Cl)c(C(=O)c2ccccc2)c1,33400,46000,141000,0.39,3.95,–
CCCc1c(O)c(C(C)=O)cc(C(C)=O)c1NC(=O)c1sccc1S(=O)(=O)Nc1onc(C)c1Cl,–,–,–,12.4,–,Selectivity [9]: 1000
Cc1cc(C)c(NC(=O)c2sccc2S(=O)(=O)Nc2onc(C)c2Cl)c(C(=O)C(C)C)c1,59200,–,–,0.11,–,Selectivity [9]: 144000
Cc1cc(C)c(S(N)(=O)=O)c(C)c1NC(=O)c1sccc1S(=O)(=O)Nc1onc(C)c1Cl,2900,–,–,–,–,–
Cc1cc(C)c(NC(=O)c2sccc2S(=O)(=O)Nc2onc(C)c2Cl)c(C)c1CO,2400,–,–,–,–,–
CC(=O)c1c(C)c(C)cc(C)c1NC(=O)c1sccc1S(=O)(=O)Nc1onc(C)c1Cl,10800,1.18e+06,53800,0.02,1.68,–
CO/N=C(\C)c1cc(C)cc(C)c1NC(=O)c1sccc1S(=O)(=O)Nc1onc(C)c1Cl,13800,56000,33500,0.04,1.2,–
CC(=O)OCc1c(C)cc(C)c(NC(=O)c2sccc2S(=O)(=O)Nc2onc(C)c2Cl)c1C,3800,–,–,–,–,–
